Common to all, as to format: functional, cell-based
Assay [1] deals with A549. Description: Cytotoxicity against human A549 cells assessed as total cell protein after 48 hrs by SRB assay. The settings on record: A549, 48 h. In short, it runs like this:
(§1)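 Cells kept in RPMI-1640 with 2 mM glutamine, 10% FBS, penicillin/streptomycin, 37 °C, 5% CO2. Seeded 5000 cells/well, grown 24 h, then serial dilutions from 10 mM DMSO stocks added in medium (final DMSO 0.5%), triplicate, 48 h. TCA fixation at 4 °C for 1 h, 0.4% SRB stain, dye solubilized in 10 mM Tris pH 10.4, OD 515 nm. IC50 by nonlinear regression of % control viability vs log concentration; experiments repeated at least twice.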

A short description of assay [2]: Cytotoxicity against human CNE2 cells assessed as total cell protein after 48 hrs by SRB assay. The settings on record: CNE-2, 48 h. In short, it runs like this: as §1
On the technique in general: The SRB assay estimates cell density from bound dye.

Assay [3] deals with SW480. Briefly: Cytotoxicity against human SW480 cells assessed as total cell protein after 48 hrs by SRB assay. The settings on record: SW480, 48 h. In short, it runs like this: as §1
Assay [4] deals with MCF7. Briefly: Cytotoxicity against human MCF7 cells assessed as total cell protein after 48 hrs by SRB assay. The settings on record: MCF7, 48 h. In short, it runs like this:
as §1

Assay [5] relates to HepG2. Briefly: Cytotoxicity against human HepG2 cells assessed as total cell protein after 48 hrs by SRB assay. To be noted: HepG2, 48 h. In short, it runs like this:
as §1

What is called IC50 is the point on the concentration scale where inhibition reaches its midpoint.

With `COc1cc(/C=C/C(=O)c2cccc(-c3cccc(F)c3)c2)ccc1O`, the half-inhibitory concentration (IC50) in assay [1] is 9.9 µM; in assay [2], 5.69 µM; in assay [3], 6.74 µM; in assay [4], 14.2 µM; in assay [5], 6.83 µM.
For `O=C(/C=C/c1ccc(Cl)cc1)c1cccc(-c2cccc(F)c2)c1`, in that order: 15.4 µM, 9.06 µM, 16.9 µM, 18.2 µM and 10.4 µM.
For `O=C(/C=C/c1cccc(Br)c1)c1cccc(-c2cccc(F)c2)c1`, in that order: 9.12 µM, 6.55 µM, 8.61 µM, 12.7 µM and 6.98 µM.
In the same order, the values of `COc1ccccc1/C=C/C(=O)c1cccc(-c2cccc(F)c2)c1` are 15.5 µM, 10.4 µM, 16.6 µM, 18.9 µM and 15.4 µM.
`COc1ccc(/C=C/C(=O)c2cccc(-c3cccc(F)c3)c2)cc1`: the half-inhibitory concentration (IC50) in assay [1] was 2.44 µM; in assay [2], 0.74 µM; in assay [3], 4.51 µM; in assay [4], 3.08 µM; in assay [5] it was 1.72 µM.
For `COc1ccc(/C=C/C(=O)c2cccc(-c3cccc(F)c3)c2)cc1OC`, in that order: 1.94 µM, 0.77 µM, 2.97 µM, 4.62 µM and 1.17 µM.
In the same order, the values of `COc1cccc(/C=C/C(=O)c2cccc(-c3cccc(F)c3)c2)c1OC` are 8.9 µM, 10 µM, 13.5 µM, 11.7 µM and 9.2 µM.
For `O=C(/C=C/c1ccccc1Br)c1cccc(-c2cccc(F)c2)c1`, the IC50 in assay [1] came to 12.4 µM; in assay [2] it was 8.91 µM; in assay [3], 14.8 µM; in assay [4], 20 µM; in assay [5], 12.8 µM.
As for `O=C(/C=C/c1ccc(Br)cc1)c1cccc(-c2cccc(F)c2)c1`, the IC50 in assay [1] was found to be 19.8 µM; in assay [2], 10.5 µM; in assay [3], 18.2 µM; in assay [4] it was 18.3 µM; in assay [5], 9.92 µM.
For `O=C(/C=C/c1cccc(-c2ccc(F)cc2)c1)c1ccc(F)cc1`, in that order: 12.2 µM, 7.39 µM, 13.5 µM, 14.1 µM and 12.3 µM.
In the same order, the values of `O=C(/C=C/c1cccc(-c2ccc(F)cc2)c1)c1ccc(O)cc1` are 8.36 µM, 5.51 µM, 12 µM, 10.8 µM and 5.12 µM.
In the same order, the values of `COc1ccc(/C=C/C(=O)c2ccc(N)c(-c3ccc(F)cc3)c2)cc1` are 4.31 µM, 1.6 µM, 7.23 µM, 7.58 µM and 3.75 µM.
`COc1ccc(/C=C/C(=O)c2ccc(NC(C)=O)c(-c3ccc(F)cc3)c2)cc1OC`: the half-maximal inhibitory concentration (IC50) in assay [1] came to 7.38 µM; in assay [2] it was 2.74 µM; in assay [3] it was 5.35 µM; in assay [4] it was 15 µM; in assay [5], 5.63 µM.
As for `COc1ccc(/C=C/C(=O)c2ccc(N)c(-c3ccc(F)cc3)c2)cc1OC`, the half-inhibitory concentration (IC50) in assay [1] is 8.63 µM; in assay [2] it was 3.51 µM; in assay [3], 6.64 µM; in assay [4], 15 µM; in assay [5] it was 3.78 µM.
For `COc1ccc(/C=C/C(=O)c2ccc(N)c(-c3ccc(F)cc3)c2)c(OC)c1`, in that order: 14.4 µM, 6.29 µM, 12.4 µM, 10.8 µM and 7.74 µM.
In the same order, the values of `COc1ccc(OC)c(/C=C/C(=O)c2ccc(N)c(-c3ccc(F)cc3)c2)c1` are 7.04 µM, 6.71 µM, 7.83 µM, 8.92 µM and 4.01 µM.
For `COc1cccc(/C=C/C(=O)c2ccc(N)c(-c3ccc(F)cc3)c2)c1OC`, in that order: 13.3 µM, 11.3 µM, 12.5 µM, 13.3 µM and 7.37 µM.
Regarding `COc1cc(/C=C/C(=O)c2ccc(N)c(-c3ccc(F)cc3)c2)ccc1O`, the 50% inhibitory concentration (IC50) in assay [1] is 12.2 µM; in assay [2], 5.75 µM; in assay [3], 8.35 µM; in assay [4], 10.5 µM; in assay [5], 4.3 µM.
For `COc1cc(/C=C/C(=O)c2ccc(N)c(-c3ccc(F)cc3)c2)cc(OC)c1OC`, in that order: 6.07 µM, 4.6 µM, 6.12 µM, 9.03 µM and 4.21 µM.
In the same order, the values of `Nc1ccc(C(=O)/C=C/c2ccc(O)c(F)c2)cc1-c1ccc(F)cc1` are 24.5 µM, 18.1 µM, 31.7 µM, 18.3 µM and 11.7 µM.
As for `COc1cc(/C=C/C(=O)c2ccc(N)c(-c3ccc(F)cc3)c2)cc(Br)c1O`, the concentration for half-maximal inhibition (IC50) in assay [1] is above 50 µM; in assay [2], 25.5 µM; in assay [3] it was 22.9 µM; in assay [4], 40.5 µM; in assay [5], 4.73 µM.
As for `COc1ccc(/C=C/C(=O)c2ccc(N)c(-c3ccc(F)cc3)c2)cc1O`, the half-maximal inhibitory concentration (IC50) in assay [1] stood at 0.94 µM.
As for `COc1ccc(-c2cc(C(=O)/C=C/c3ccc(F)cc3)ccc2N)cc1OC`, the half-inhibitory concentration (IC50) in assay [1] is 18 µM; in assay [2], 7.93 µM; in assay [3], 14.7 µM; in assay [4], 19.4 µM; in assay [5], 8.96 µM.
For the compound `COc1ccc(/C=C/C(=O)c2ccc(N)c(-c3ccc(OC)c(OC)c3)c2)c(OC)c1`, the IC50 in assay [1] came to 2.21 µM; in assay [2], 8.34 µM; in assay [3], 9.3 µM; in assay [4], 6.49 µM; in assay [5], 2.13 µM.
For `COc1ccc(OC)c(/C=C/C(=O)c2ccc(N)c(-c3ccc(OC)c(OC)c3)c2)c1`, in that order: 6.2 µM, 6.59 µM, 6.49 µM, 6.33 µM and 2.1 µM.
In the same order, the values of `COc1ccc(-c2cc(C(=O)/C=C/c3cccc(OC)c3OC)ccc2N)cc1OC` are 6.54 µM, 6.6 µM, 8.33 µM, 10.2 µM and 5.36 µM.
Consider `COc1ccc(-c2cc(C(=O)/C=C/c3cc(OC)c(OC)c(OC)c3)ccc2N)cc1OC`, for which the IC50 worked out at 4.62 µM in assay [1]; 4.33 µM in assay [2]; 5.63 µM in assay [3]; 6.58 µM in assay [4]; 2.68 µM in assay [5].
Consider `COc1ccc(/C=C/C(=O)c2cccc(Br)c2)cc1`, for which the concentration for half-maximal inhibition (IC50) in assay [1] came to 34.2 µM.
Still for that read-out and setting: for `COc1ccc(/C=C/C(=O)c2cccc(Br)c2)cc1OC` the value was 9.43 µM.
Same read-out and setting: the value for `COc1ccc(/C=C/C(=O)c2cccc(Br)c2)cc1O` was 5.88 µM.
As to `COc1ccc(/C=C/C(=O)c2cccc(-c3ccc(F)cc3)c2)cc1`, the concentration for half-maximal inhibition (IC50) was 11.2 µM in assay [1]; 5.55 µM in assay [2]; 8.35 µM in assay [3]; 16.4 µM in assay [4]; 5.65 µM in assay [5].
For `COc1ccc(/C=C/C(=O)c2cccc(-c3ccc(F)cc3)c2)cc1OC`, in that order: 11.8 µM, 5.55 µM, 6.49 µM, 11.6 µM and 5.37 µM.
`COc1ccc(/C=C/C(=O)c2cccc(-c3cccc(F)c3)c2)cc1O`: in assay [1], the IC50 worked out at 0.5 µM.
On the same count and under the same terms, the value for `COc1ccc(/C=C/C(=O)c2cccc(-c3ccc(F)nc3)c2)cc1O` was 2.06 µM.

These data come from ChEMBL document CHEMBL1949495, “Synthesis and cytotoxicity evaluation of biaryl-based chalcones and their potential in TNFα-induced nuclear factor-κB activation inhibition” (Eur J Med Chem, 2012).
